Screening results: PubChem BioAssay, several laboratories
Compounds with a hit are over-represented: about 2.5% of the library has one in this group of screens.
dFosB activator: mouse delta FosB homodimer activation; P13346; purified delta FosB, TAMRA-CDK5 oligo fluorescence polarization; percent of positive-control signal above neutral wells; activation, % at 25 µM; 0.99% of 340,000 active; AID 493131;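 active = mean activation above about 17%, with every replicate also reaching it, limit read from the data, passing the limit was not always enough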
HTR2A ag: agonists of mouse serotonin 5-HT2A receptor (HTR2A); P35363; CHO-K1 mHTR2A beta-arrestin complementation, luminescence; percent of 30 µM serotonin response; activation, % at 7.6 µM; 0.66% of 360,000 active; AID 624169;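 active = activation above a run cutoff, the mean activation of all tested compounds plus 3 SD, cut at about 14% in these data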;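 also: 0% = plate median of compound wells and 100% = 30 µM serotonin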
IMP-1 inh: blocks Pseudomonas aeruginosa IMP-1 metallo-beta-lactamase; purified IMP-1, nitrocefin hydrolysis, epi-absorbance fluorescence; inhibition, % at 5.6 µM; 0.45% of 290,000 active;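 active = inhibition above the mean plus 3 SD of all compounds in the same screening run, cut at about 4.5% in these data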;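 also: 0% = IMP-1 with DMSO and 100% = DMSO wells lacking enzyme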
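System: Purified recombinant IMP-1 metallo-beta-lactamase enzyme | Measured by: Fluorescence quenching readout, ex 480/em 530 nm | Replication: Singlicate | Incubation: 15 min preincubation plus 25 min reaction at 25 °C | Evaluation: Percent inhibition from optical density relative to buffer-blank wells | Benchmarks: DMSO with and without IMP-1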
VIM-2 inhibitor: blocks Pseudomonas aeruginosa VIM-2 metallo-beta-lactamase; purified VIM-2, nitrocefin hydrolysis, epi-absorbance fluorescence; inhibition, % at 5.6 µM; 0.89% of 290,000 active; AID 1527;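 active = inhibition above the mean of all tested compounds plus 3 SD, cutoff set per screening run, cut at about 7.5% in these data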;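 also: red hydrolysis product quenches plate fluorescence so inhibitors raise well fluorescence; 0% = enzyme with DMSO and 100% = DMSO without enzyme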
OPRM1 ag: OPRM1 agonism in mouse HTR2A counterscreen; AID 624380; activation, % at 9.3 µM; U2OS OPRM1 beta-arrestin PathHunter, luminescence; DMSO 0%, DAMGO 9.3 µM 100%; shares compounds with HTR2A ag; 5.3% of 2,300 active;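 active = mean activation above the mean of DMSO-only wells plus 3 SD, cut at about 0.5% in these data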
Target sequence (P35372 whole entry, looked up): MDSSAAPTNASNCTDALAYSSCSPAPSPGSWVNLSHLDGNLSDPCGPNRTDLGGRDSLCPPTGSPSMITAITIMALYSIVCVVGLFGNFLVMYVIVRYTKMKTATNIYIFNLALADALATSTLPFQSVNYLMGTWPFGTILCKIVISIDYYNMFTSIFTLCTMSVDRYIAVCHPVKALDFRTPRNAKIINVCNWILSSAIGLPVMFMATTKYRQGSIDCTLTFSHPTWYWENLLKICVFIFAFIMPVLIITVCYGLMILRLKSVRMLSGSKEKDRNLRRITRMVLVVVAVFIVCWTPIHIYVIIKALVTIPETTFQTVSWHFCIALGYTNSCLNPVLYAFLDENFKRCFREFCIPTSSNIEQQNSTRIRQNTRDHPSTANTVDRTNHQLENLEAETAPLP
HTR2A ag conf: confirmation of mouse HTR2A serotonin receptor agonists | shares compounds with HTR2A ag | CHO-K1 PathHunter beta-arrestin recruitment, luminescence; DMSO 0%, 30 µM serotonin 100% | activation, % at 7.6 µM | 19% of 2,300 active | AID 624381;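 active = mean activation across triplicates above the hit threshold derived in the original primary screen, cut at about 15% in these data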
* hit, by the source's call; / = no result shown.

SMILES | dFosB activator | HTR2A ag | IMP-1 inh | VIM-2 inhibitor | OPRM1 ag | HTR2A ag conf
CC(C)Oc1ccc(C(=O)Nc2ccc(N3CCN(C(=O)c4ccco4)CC3)cc2)cc1 | -8 | 15* | -2 | -3 | 0 | -2
CCCc1cc(NCCCCO)n2c(nc3ccccc32)c1C#N | -6 | 4 | -1 | 7 | / | /
CSc1nc(C)c(C(=O)Nc2ccccc2)c(-c2ccco2)c1C#N | 1 | 16* | 0 | -2 | 0 | -3
C[C@]12c3[nH]c4ccc(Cl)cc4c3CCN1C(=O)[C@@H](CC(=O)NCCN1CCOCC1)C[C@@H]2C(=O)N1CCOCC1 | -3 | 3 | / | / | / | /
O=C(c1ccc(CS(=O)Cc2ccc(Cl)cc2)o1)N1CCN(C2CCCCC2)CC1 (stereo not drawn) | / | 1 | / | / | / | /
COc1ccc(-c2cnc3n2CCCCC3)cc1 | -3 | -3 | -3 | -3 | / | /
Cc1cc(=O)oc2c3c(cc(OCC(=O)NCCN4CCOCC4)c12)OC(C)(C)CC3 | -1 | -2 | -1 | -1 | / | /
COc1cc(C(=O)C(=O)c2ccc(O)c(OC)c2)ccc1O | -2 | 7 | -1 | -1 | / | /
CCCc1cc(O)c2c(C)cc(=O)oc2c1 | -13 | 1 | -3 | -4 | / | /
CCOC(=O)CC(=O)CSc1n[nH]c(=O)[nH]c1=O | 2 | 3 | -3 | -2 | / | /
Cc1cc(S(=O)(=O)Nc2cccnc2)c(C)s1 | 0 | 21* | 0 | -3 | 0 | -1
COc1c2ccoc2nc2c(OC)c(OC[C@@H](O)C(C)(C)O)ccc12 | -1 | 3 | / | / | / | /
O=Nc1c(O)n(Cc2cccc(C(F)(F)F)c2)c2ccccc12 | -5 | 16* | -2 | -3 | 0.7* | 3
C[C@]12c3[nH]c4ccc(Cl)cc4c3CCN1C(=O)[C@@H](CC(=O)NCCC1=CCCCC1)C[C@@H]2C(=O)N1CCOCC1 | -14 | 23* | / | / | -1 | -6
COc1ccccc1-c1cccc([C@@H]2C[C@H]3[C@H](CON3C)CN2C)c1 | 0 | -7 | / | / | / | /
Nc1ccc(C(=O)N/N=C\C=C\c2ccc([N+](=O)[O-])cc2)cc1 | -12 | 17* | -4 | -3 | 0 | 4
CN(C)c1nc(NCc2ccccc2)nc(N/N=C/c2ccc(Br)cc2)n1 | 1 | -8 | -2 | -1 | / | /
Cc1sc(-c2ccccn2)nc1OC(=O)c1ccc(F)cc1F | -1 | 15* | -1 | 1 | -1 | 8
CC1=C(C(=O)OCc2ccccc2)C(c2ccccc2Br)NC(=O)N1 (stereo not drawn) | -10 | 29* | 0 | 1 | 0 | 23*
CCOC(=O)/C(C#N)=C/C=C1\C=Cc2ccccc2N1CC | -25 | -3 | -2 | -2 | / | /
Cc1nc2ccc(NS(=O)(=O)c3ccc(F)cc3F)cc2s1 | -8 | 22* | / | / | 0 | -3
CC(=O)NC(Cc1ccccc1)C(=O)NC1CCN(C(=O)c2cnccn2)CC1 (stereo not drawn) | -5 | 19* | 1 | -4 | 0 | -2
C=C(C)C(=O)OCC(O)COc1ccc(C(C)(C)c2ccc(OCC(O)COC(=O)C(=C)C)cc2)cc1 (stereo not drawn) | -18 | 17* | / | / | 0 | 2
O=C(COC(=O)/C=C/c1ccccc1)NCc1ccco1 | / | 2 | / | / | / | /
O=C1[C@H]2[C@H](C=CC[C@H]2C(=O)N2CCOCC2)CCN1Cc1ccccc1 | 3 | 5 | / | / | / | /
O=C([C@H](Cc1ccccc1)NS(=O)(=O)c1ccc(Cl)cc1)N1CC[C@@]2(O)CCCC[C@H]2C1 | -1 | 17* | -3 | -2 | -1 | -5
Nc1cc(Cl)nnc1Cl | -4 | 19* | -2 | 0 | -1 | -2
COc1ccc(CCN2CC(C(=O)NCCCn3nc(C)cc3C)CCC2=O)cc1 (stereo not drawn) | -2 | 18* | 0 | 1 | 0 | 2
O=C(NCCCN1CCOCC1)/C(=C/c1cccs1)NC(=O)c1ccccc1 | -2 | -8 | -3 | -2 | / | /
COc1cccc(-c2nc(NC(C)C)c3ccccc3n2)c1O | -6 | 46* | -2 | 0 | 0 | 48*
